Hits are enriched below; roughly 0.94% of the tested compounds scored in any of these assays.
CTSL1 counter: Fasciola hepatica cathepsin L1 inhibitors, primary screen, counter-screen for PFM18AAP inhibitor project, biochemical, QFRET, fluorogenic peptide substrate; inhibition, % at 5.96 µM; AID 1906, 2009; hit rate 0.49% among 300,000; recombinant F. hepatica cathepsin L1, Z-Leu-Arg-MCA fluorescence;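 active = inhibition above the mean of all tested compounds plus 3 SD, set per screening campaign, cut at about 17% in these data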;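 also: 0% = plate median of test compound wells and 100% = 1 µM Z-Phe-Ala-diazomethylketone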
PKA-R2B act: activators of PKA-R2B holoenzyme, primary screen, biochemical, fluorescence polarization, Cy5-IP20, human; hit rate 0.079% among 340,000; activation, % at 11.4 µM; cAMP-dependent protein kinase catalytic subunit beta (Homo sapiens) + cAMP-dependent …; PKA-R2B holoenzyme dissociation; R2B truncated from residue 108, S112A mutant; 0% DMSO only, 100% 113 µM cGMP;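 active = activation above a cutoff set at the mean over all compounds plus 3 SD, cut at about 18% in these data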;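 also: higher means more holoenzyme dissociation and a rise in polarization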
Target sequence (P31323 whole entry, looked up, other chains not shown, the tested form may be a part): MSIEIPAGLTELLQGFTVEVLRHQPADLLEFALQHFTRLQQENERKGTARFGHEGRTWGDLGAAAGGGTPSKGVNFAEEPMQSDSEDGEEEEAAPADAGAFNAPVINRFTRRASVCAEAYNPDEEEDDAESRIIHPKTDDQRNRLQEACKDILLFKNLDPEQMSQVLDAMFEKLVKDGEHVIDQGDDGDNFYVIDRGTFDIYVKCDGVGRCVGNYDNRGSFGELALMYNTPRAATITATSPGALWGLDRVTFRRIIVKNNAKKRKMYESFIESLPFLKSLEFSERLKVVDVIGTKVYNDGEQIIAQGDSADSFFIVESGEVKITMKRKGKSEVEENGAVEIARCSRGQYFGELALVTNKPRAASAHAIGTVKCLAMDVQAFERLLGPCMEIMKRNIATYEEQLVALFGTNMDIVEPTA
aDG glyco up: activators of alpha-DG glycosylation, primary screen, uHTS, Pro5-aDG cells, AlphaScreen | AID 624168, 2012 | activation, % at 10 µM | hit rate 0.22% among 360,000 | alpha-DG glycosylation AlphaScreen (IIH6); 0% Pro5, 100% B10-LARGE cell signal;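 active = activation of at least 8% versus controls, or a plate z-score of at least 8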;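 also: Pro5 are CHO cells carrying HIG-tagged alpha-DG that lacks glycosylation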
UCH37 inh: inhibitors of human UCH37 deubiquitinase, primary screen, biochemical, Ub-AMC cleavage, fluorescence; Ubiquitin carboxyl-terminal hydrolase isozyme L5 (Homo sapiens), Q9Y5K5; purified proteasome/UCH37; inhibition, % (concentration not given with the values); hit rate 0.33% among 330,000;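 active = mean inhibition over replicate wells above about 20%, limit read from the data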;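 also: 0% = compound-free wells with enzyme and 100% = wells lacking proteasome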
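Schedule: 30 min plus 25 min, room temperature / Material: human UCH37 within purified proteasomes / Technique: AMC fluorescence intensity at 355/460 nm / Buffer or medium: pH 7.4 Tris-HCl (50 mM) with ovalbumin, ATP-MgCl2, DTT / Controls: wells without proteasome as full block, compound-free enzyme plus substrate as uninhibited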
PKA-R1A act: activators of PKA-R1A holoenzyme, primary screen, biochemical, fluorescence polarization, Cy5-IP20, bovine R1A, mouse PKAc. hit rate 0.083% among 340,000. PKA-R1A dissociation; scaled: DMSO 0%, 113 µM cGMP 100%. activation, % at 11.4 µM. cAMP-dependent protein kinase type I-alpha regulatory subunit (Bos taurus) + …;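 active = percent activation above the mean of all tested compounds plus 3 SD, cut at about 19% in these data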;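 also: higher means more PKAc released from R1A so a rise in polarization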
R1A FP artifact: FP signal interference without PKA proteins, confirmation, artefact control for PKA-R1A activator project, biochemical, fluorescence polarization, triplicate | shares compounds with PKA-R1A act | Cy5-IP20 peptide alone, fluorescence polarization artifact counterscreen | activation, % at 11.4 µM | hit rate 7% among 280 | AID 504799, 2011;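 active = mean activation over triplicate runs exceeds the adjusted cutoff derived for the parent primary screen, cut at about 19% in these data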;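 also: no PKA protein present so any polarization rise reflects compound interference; 0% = tracer peptide mix alone and 100% = mix with added PKA catalytic subunit; higher means stronger polarization artifact and likely false positive in parent screen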
PKA-R1A act conf: activators of PKA-R1A holoenzyme, confirmation, biochemical, fluorescence polarization, Cy5-IP20, triplicate. hit rate 9% among 280. PKA-R1A holoenzyme dissociation. shares compounds with PKA-R1A act. activation, % at 11.4 µM. AID 504800, 2011;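 active = mean activation over replicate wells exceeds the adjusted hit threshold taken from the earlier primary screen, cut at about 20% in these data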;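 also: 0% = holoenzyme mix with DMSO only and 100% = cGMP-activated control wells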
Numbers without * were called inactive; · = not tested or not shown.

SMILES | CTSL1 counter | PKA-R2B act | aDG glyco up | UCH37 inh | PKA-R1A act | R1A FP artifact | PKA-R1A act conf
COC(=O)c1c(C)cc(OC(C)=O)c(C)c1OC(C)=O | -7 | 8 | 0 | 1 | 20* | 4 | 4
Nc1cc(N)nc(SCc2cc(=O)oc3cc4c(cc23)CCC4)n1 | 1 | 1 | 0 | 4 | 20* | -3 | -1
CC(C)[C@H](NC(=O)NC1CCCC1)C(=O)O | -1 | -2 | 0 | 0 | -12 | · | ·
CCOC(=O)N/N=C/c1ccc(N(CC)CC)cc1O | 3 | -14 | 0 | · | 23* | 4 | 4
O=C1N(C2CCCC2)C[C@@H]2C[C@@H](c3cccn3-c3ccccn3)N3CCC[C@@]123 | 1 | 5 | 1 | -1 | 20* | 2 | 2
CCN(CC)c1cc(Cl)c2nonc2c1N | 0 | 4 | 0 | 3 | -8 | · | ·
O=C(NN=Cc1ccc2c(c1)OCO2)c1sc2cc(Cl)ccc2c1Cl | · | · | · | -7 | · | · | ·
S=c1[nH]nc(-c2ccco2)n1N=Cc1ccc(Cl)c(Cl)c1 | · | · | · | 0 | · | · | ·
CC1=NN(c2ccc(C)cc2)C(=O)/C1=C\C=C\c1ccccc1 | -2 | -10 | 0 | 1 | -12 | · | ·
Cc1cc(NC(=O)c2ccc(Br)o2)ccc1NC(=O)c1ccco1 | -1 | -1 | 0 | 3 | 19* | 2 | 4
CCCn1c(SCC(=O)N2CCCC2)nc2c1c(=O)n(C)c(=O)n2C | -2 | -4 | 0 | 5 | 21* | -2 | -2
COc1ccccc1NC(=O)N(C)C[C@H]1Oc2ncc(C#CCN(C)C)cc2C(=O)N([C@H](C)CO)C[C@H]1C | · | -13 | 0 | · | 21* | 0 | -1
CC(=NN=C(N)SC1CC(=O)N(c2ccc(Cl)cc2)C1=O)c1cccs1 (centres undefined) | · | · | · | 6 | · | · | ·
CCN1C(=O)CSC1=NS(=O)(=O)c1ccc(C)cc1 | · | · | · | 1 | · | · | ·
CC(=O)Nc1ccc(NS(=O)(=O)c2cn(C)c(=O)n(C)c2=O)cc1 | 3 | 8 | 0 | -1 | 20* | 3 | -1
COc1ccc(C=NNC(=O)CN(Cc2ccccc2)S(=O)(=O)c2ccc3c(c2)OCCO3)cc1 | · | · | · | 1 | · | · | ·
CN1CCC(C(=O)N2CCCC(C(=O)c3ccc4c5c(cccc35)CC4)C2)CC1 (centres undefined) | -2 | -2 | 1 | -106 | 1 | · | ·
O=C(Nc1ccc(Oc2cccnc2)cc1)C1CCN(Cc2ccccc2)CC1 | 4 | 2 | 0 | 6 | 19* | 2 | 1
Cc1c(C(=O)NC2CCCc3ccccc32)cccc1[N+](=O)[O-] (centres undefined) | 1 | 8 | 0 | 2 | 23* | 2 | 0
O=C(NN=Cc1ccccc1)c1cccc2ccccc12 | · | · | · | 1 | · | · | ·
Cc1ccc(CC(=O)NCCc2ccc(S(N)(=O)=O)cc2)cc1 | 1 | 7 | 0 | 3 | 19* | 0 | -2
O=C(Nc1ccc(F)cc1F)c1ccco1 | -3 | 6 | 0 | 2 | 24* | 3 | 6
COCCN(C(=O)CSc1nc2nc(C)cc(C)n2n1)c1c(N)n(Cc2ccccc2)c(=O)[nH]c1=O | 0 | -1 | 0 | 2 | 20* | 5 | 3
CCC(CO)n1cnnc1-c1ccncc1 (centres undefined) | -5 | 7 | 0 | 2 | 20* | 3 | -3
O=C(O)c1cc(NN=Cc2c[nH]c3ccccc23)ccc1Cl | · | · | · | 5 | · | · | ·
SMILES | CTSL1 counter | PKA-R2B act | aDG glyco up | UCH37 inh | PKA-R1A act | R1A FP artifact | PKA-R1A act conf
CC(C)[C@H](NC(N)=O)C(=O)Nc1cccc(S(=O)(=O)N2CCOCC2)c1 | 3 | -6 | 0 | 0 | 20* | 2 | -1
CN(C)CCCCOc1cccc(Br)c1 | 3 | -3 | 0 | · | 23* | 6 | 4
COc1cc(C=NNC(=O)C(=O)/C=C2\NC(C)(C)Cc3ccccc32)ccc1O | · | · | · | 7 | · | · | ·
Cc1ccc(S(=O)(=O)N2CCOCC2)cc1NN=C(C#N)c1nc2ccccc2[nH]1 | · | · | · | 2 | · | · | ·
COc1ccc2oc(=O)c(C(C)=NNc3nc(-c4cc(C)ccc4C)cs3)cc2c1 | · | · | · | 5 | · | · | ·
NC(=S)NNc1ccnc2cc(Cl)ccc12 | 2 | 5 | 0 | 5 | 5 | · | ·
Cc1ccc(S(=O)(=O)NC(Cc2ccccc2)C(=O)NN)cc1 (centres undefined) | 0 | -15 | 0 | 2 | -4 | · | ·
Cc1ccc(-c2ccc(=O)n(CCC(=O)NCc3ccccn3)n2)cc1 | 2 | 8 | 0 | -4 | 19* | 0 | 0
CCC(=NNc1ccccc1Cl)c1cnnc(-c2ccccc2)n1 | · | · | · | 5 | · | · | ·
C[C@@H]1CN([C@@H](C)CO)S(=O)(=O)c2ccc(Br)cc2O[C@H]1CN(C)C(=O)CN(C)C | · | -5 | 0 | · | 2 | · | ·
COc1cccc(C(=O)N2CCN(C(=O)C3CCCO3)CC2)c1 (centres undefined) | · | 4 | 0 | 5 | 20* | 3 | 6
Cc1cccc(NN=C2COC(C)(C)CC2=O)c1 | · | · | · | 8 | · | · | ·
Cc1ccc(N=Nc2c(N)[nH]n3c(=O)cc(C)nc23)cc1 | 3 | -2 | 0 | 15 | -2 | · | ·
COc1cccc(/C=N/NC(=O)CCc2ccccc2)c1 | -2 | -5 | 0 | · | 23* | 5 | 2
O=C(COC(=O)C1COc2ccccc2O1)NC(=O)NC1CCCC1 (centres undefined) | -1 | -2 | 0 | -1 | 20* | -2 | 0
CC1=NN(c2nc(-c3ccc(F)cc3)cs2)C(=O)C1 | 4 | 2 | 0 | 2 | -6 | · | ·
O=C(CNc1ccccc1)N/N=C/c1ccc([N+](=O)[O-])cc1 | 10 | -11 | 0 | · | 22* | -2 | 3
O=C(Cn1cnc2ccccc2c1=O)Nc1ccc(S(=O)(=O)N2CCOCC2)cc1 | -3 | 2 | 0 | 0 | 19* | 0 | 3
Cc1cccc(/C=N/n2c(-c3cc(-c4ccccc4)n[nH]3)n[nH]c2=S)c1 | 0 | 4 | 0 | · | 19* | -3 | -2
CCOc1cc(C=NO)ccc1OCc1ccc(F)cc1 | · | · | · | 2 | · | · | ·

High-throughput results: PubChem, several laboratories
